Measured values published in ChEMBL document CHEMBL1126609, “5-HT3 receptor antagonists. 2. 4-Hydroxy-3-quinolinecarboxylic acid derivatives” (J Med Chem, 1993).
Blank lines part the entries; values can stand above or below the compound they belong to.

Assays:
[1] = biological target: Serotonin 3 (5-HT3) receptor (Rattus norvegicus) (UniProt P35563+Q9JJ16); assay: In vivo inhibitory concentration after 5 minutes against 5-hydroxytryptamine 3 receptor induced bradycardia [bezold-jarisch (B-J) reflex test] in rat by intravenous administration; assay type: functional, organism-based
Procedure, shortened: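 Compounds given iv. The 5-HT-induced bradycardia (Bezold–Jarisch reflex) was measured at 5 min. ED50 is the dose reducing the bradycardia by 50%, from four determinations.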

[2] = biological target: T1, Serotonin 3 (5-HT3) receptor (Rattus norvegicus, UniProt P35563+Q9JJ16); assay: Binding affinity against radioligand [3H]quipazine labeled 5-hydroxytryptamine 3 receptor sites in neuroblastoma-glioma (NG108-15) cells.
T1 sequence (P35563 whole entry): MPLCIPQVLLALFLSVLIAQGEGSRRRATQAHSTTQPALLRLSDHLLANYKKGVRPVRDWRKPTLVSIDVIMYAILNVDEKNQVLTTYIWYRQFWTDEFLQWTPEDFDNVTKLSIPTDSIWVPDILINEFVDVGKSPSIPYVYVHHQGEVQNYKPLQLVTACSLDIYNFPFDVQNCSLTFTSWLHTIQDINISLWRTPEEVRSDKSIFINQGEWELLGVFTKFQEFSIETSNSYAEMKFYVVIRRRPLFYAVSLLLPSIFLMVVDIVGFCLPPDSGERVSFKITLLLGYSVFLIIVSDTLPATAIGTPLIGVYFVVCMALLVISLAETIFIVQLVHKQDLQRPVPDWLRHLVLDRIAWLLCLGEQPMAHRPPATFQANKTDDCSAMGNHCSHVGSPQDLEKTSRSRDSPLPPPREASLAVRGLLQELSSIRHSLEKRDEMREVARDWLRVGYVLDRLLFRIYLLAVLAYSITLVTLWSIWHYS
T1 sequence (Q9JJ16 whole entry): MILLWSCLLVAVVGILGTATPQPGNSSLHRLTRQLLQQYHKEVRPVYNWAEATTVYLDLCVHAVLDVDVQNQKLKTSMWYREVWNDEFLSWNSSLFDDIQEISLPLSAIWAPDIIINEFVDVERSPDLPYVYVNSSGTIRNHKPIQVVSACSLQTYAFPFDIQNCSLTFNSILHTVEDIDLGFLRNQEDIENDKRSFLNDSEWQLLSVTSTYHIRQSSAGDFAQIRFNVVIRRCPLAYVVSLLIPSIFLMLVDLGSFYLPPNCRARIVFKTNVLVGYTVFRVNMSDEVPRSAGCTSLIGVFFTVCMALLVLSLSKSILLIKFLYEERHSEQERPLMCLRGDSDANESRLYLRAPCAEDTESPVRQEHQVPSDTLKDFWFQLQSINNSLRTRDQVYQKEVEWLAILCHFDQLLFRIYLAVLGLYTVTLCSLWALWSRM

Canis familiaris [3] = assay: Mean percentage increase emetic latency in dog after an peroral administration of 0.1 mg/kg of drug; assay type: functional, Canis lupus familiaris; details: route oral
Procedure, shortened: (§1)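 Adult male fasted beagles (9–15 kg) received drug 30 min (iv) or 60 min (po) before cisplatin 3 mg/kg iv, dissolved by sonication in saline. Dogs were then observed 6 h, with emesis defined as productive regurgitation. Episode counts and latency were compared with controls (n = 7), using 2–4 dogs per dose. Dogs that never vomited were assigned 360 min latency.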

Canis familiaris [4] = assay: Mean percentage reduction due to cisplatin-induced emetic episodes in dog after an intravenous administration of 0.3 mg/kg of drug; assay type: functional, Canis lupus familiaris
Procedure, shortened: (§2)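 Adult male fasted beagle dogs (9-15 kg) received test drug iv 30 min before cisplatin (3 mg/kg, iv, in saline) and were monitored for 6 h. Episodes were counted as productive regurgitation of stomach contents. Percent reduction is versus the control group (n = 7); n = 2-4 dogs per dose.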

Canis familiaris [5] = assay: Mean percentage reduction due to cisplatin-induced emetic episodes in dog after an peroral administration of 1.0 mg/kg of drug; assay type: functional, Canis lupus familiaris; details: route oral; procedure, shortened: as §1
Canis familiaris [6] = assay: Mean percentage increase emetic latency in dog after an intravenous administration of 0.1 mg/kg of drug; assay type: functional, Canis lupus familiaris
Procedure, shortened: (§3)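 Adult male fasted beagle dogs (9-15 kg), fed on the day of the experiment; test drug given iv 30 min before cisplatin (3 mg/kg, iv, dissolved by sonication in saline). Dogs were monitored for 6 h. Emesis was defined as productive regurgitation of stomach contents.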

Canis familiaris [7] = assay: Mean percentage increase emetic latency in dog after an intravenous administration of 0.3 mg/kg of drug (when dogs did not vomit,360min); assay type: functional, Canis lupus familiaris; procedure, shortened: as §1
Canis familiaris [8] = assay: Mean percentage increase emetic latency in dog after an peroral administration of 1.0 mg/kg of drug; assay type: functional, Canis lupus familiaris; details: route oral; procedure, shortened: as §1
Canis familiaris [9] = assay: Mean percentage reduction due to cisplatin-induced emetic episodes in dog after an intravenous administration of 0.03 mg/kg of drug; assay type: functional, Canis lupus familiaris; procedure, shortened: as §1
Canis familiaris [10] = assay: Mean percentage reduction due to cisplatin-induced emetic episodes in dog after an peroral administration of 0.1 mg/kg of drug; assay type: functional, Canis lupus familiaris; details: route oral; procedure, shortened: as §1
Canis familiaris [11] = assay: Mean percentage reduction due to cisplatin-induced emetic episodes in dog after an intravenous administration of 0.1 mg/kg of drug; assay type: functional, Canis lupus familiaris; procedure, shortened: as §2
Canis familiaris [12] = assay: Mean percentage reduction due to cisplatin-induced emetic episodes in dog after an intravenous administration of 0.01 mg/kg of drug; assay type: functional, Canis lupus familiaris; procedure, shortened: as §1
Canis familiaris [13] = assay: Mean percentage increase emetic latency in dog after an intravenous administration of 0.01 mg/kg of drug; assay type: functional, Canis lupus familiaris; procedure, shortened: as §1
Canis familiaris [14] = assay: Mean percentage increase emetic latency in dog after an intravenous administration of 0.03 mg/kg of drug; assay type: functional, Canis lupus familiaris; procedure, shortened: as §1
Canis familiaris [15] = assay: Mean percentage increase emetic latency in dog after an intravenous administration of 0.3 mg/kg of drug; assay type: functional, Canis lupus familiaris; procedure, shortened: as §3
Canis familiaris [16] = assay: Mean percentage reduction due to cisplatin-induced emetic episodes in dog after an intravenous administration of 1 mg/kg of drug; assay type: functional, Canis lupus familiaris; procedure, shortened: as §2
Canis familiaris [17] = assay: Mean percentage increase emetic latency in dog after an intravenous administration of 1 mg/kg of drug (when dogs did not vomit, 360 min); assay type: functional, Canis lupus familiaris; procedure, shortened: as §3

SMILES: CN1C2CCC1CC(OC(=O)c1cnc3ccccc3c1)C2 (stereo not drawn)
ED50 [1]: 0.37 mg/kg
Ki [2]: 66.9 nM

SMILES: Cc1nc2ccccc2c(O)c1C(=O)OC1CC2CCC(C1)N2C (stereo not drawn)
Ki [2]: 58 nM

SMILES: Cc1nc2ccccc2c(O)c1C(=O)NC1CC2CCC(C1)N2C (stereo not drawn)
ED50 [1]: 0.015 mg/kg
Ki [2]: 7.2 nM

SMILES: Cc1ccc2c(O)c(C(=O)OC3CC4CCC(C3)N4C)cnc2n1 (stereo not drawn)
Ki [2]: > 100 nM

SMILES: CN1C2CCC1CC(NC(=O)c1cnc3ccccc3c1O)C2 (stereo in doubt; 6f)
Increase (Canis familiaris [3]): 32%
Reduction (Canis familiaris [4]): 100%
Increase (Canis familiaris [5]): 88%
Increase (Canis familiaris [6]): 116%
Increase (Canis familiaris [7]): >284%
Increase (Canis familiaris [8]): 142%
Reduction (Canis familiaris [9]): 54%
Reduction (Canis familiaris [10]): 64%
Reduction (Canis familiaris [11]): 80%
Reduction (Canis familiaris [12]): 44%
Ki [2]: 1.5 nM
Increase (Canis familiaris [13]): 14%
Increase (Canis familiaris [14]): 23%

SMILES: CN1C2CCC1CC(NC(=O)c1c(O)c3ccccc3[nH]c1=O)C2 (stereo not drawn)
Ki [2]: 7.6 nM

ED50 [1]: 0.019 mg/kg
SMILES: CN1C2CCCC1CC(NC(=O)c1nn(C)c3ccccc13)C2 (stereo not drawn)

SMILES: CCCCn1c(=O)c(C(=O)NC2CC3CCC(C2)N3C)c(O)c2ccccc21 (stereo not drawn)
ED50 [1]: 0.29 mg/kg
Ki [2]: 0.48 nM

SMILES: CN1C2CCC1CC(NC(=O)c1cnc3ccccc3c1O)C2 (stereo in doubt; 6h)
Ki [2]: 100 nM

SMILES: CN1C2CCC1CC(OC(=O)c1c(O)c3cccnc3n(-c3ccccc3)c1=O)C2 (stereo not drawn)
Ki [2]: > 100 nM

SMILES: CN1C2CCC1CC(NC(=O)c1cnc3ccccc3c1)C2 (stereo not drawn)
Ki [2]: > 100 nM

SMILES: Cc1ccc2c(O)c(C(=O)NC3CC4CCC(C3)N4C)cnc2n1 (stereo not drawn)
Ki [2]: > 100 nM

SMILES: Cc1nccn1CC1CCc2c(c3ccccc3n2C)C1=O (stereo not drawn) [ONDANSETRON]
Increase (Canis familiaris [15]): 115%
Reduction (Canis familiaris [4]): 61%
Reduction (Canis familiaris [16]): 100%
Increase (Canis familiaris [6]): 33%
Increase (Canis familiaris [17]): >284%
ED50 [1]: 0.021 mg/kg
Reduction (Canis familiaris [11]): 18%

SMILES: CCCCn1c(=O)c(C(=O)OC2CC3CCC(C2)N3C)c(O)c2ccccc21 (stereo not drawn)
Ki [2]: > 100 nM

SMILES: CCCCn1c(=O)c(C(=O)OC2CC3CCC(C2)N3C)c(O)c2cccnc21 (stereo not drawn)
Ki [2]: > 100 nM

SMILES: CN1C2CCC1CC(OC(=O)c1cnc3ccccc3c1O)C2 (stereo not drawn)
ED50 [1]: 0.0017 mg/kg
Ki [2]: 6.1 nM

SMILES: CN1C2CCCC1CC(NC(=O)c1cnc3ccccc3c1O)C2 (stereo not drawn)
Ki [2]: 30 nM

SMILES: CN1C2CCC1CC(NC(=O)c1cnc3ccccc3c1N)C2 (stereo not drawn)
Ki [2]: > 100 nM

SMILES: CN1C2CCC1CC(NC(=O)c1cnc3ccccc3c1Cl)C2 (stereo not drawn)
Ki [2]: 85 nM

SMILES: CN1C2CCC1CC(NC(=O)c1c(O)c3ccccc3n(-c3ccccc3)c1=O)C2 (stereo not drawn)
ED50 [1]: 0.073 mg/kg
Ki [2]: 1.4 nM

SMILES: CN1C2CCC1CC(NC(=O)c1c(O)c3cccnc3n(-c3ccccc3)c1=O)C2 (stereo not drawn)
Ki [2]: 14 nM

SMILES: CCCCn1c(=O)c(C(=O)NC2CC3CCC(C2)N3C)c(O)c2cccnc21 (stereo not drawn)
ED50 [1]: > 0.1 mg/kg
Ki [2]: 6.4 nM

SMILES: CN1C2CCC1CC(NC(=O)c1c(O)nc3ccccc3c1O)C2 (stereo not drawn)
ED50 [1]: 0.22 mg/kg

SMILES: O=C(NC1CCN2CCCC1C2)c1cnc2ccccc2c1O (stereo not drawn)
Ki [2]: 18 nM
